ChEMBL document CHEMBL4477161, “Facile Synthesis of Natural Alkoxynaphthalene Analogues from Plant Alkoxybenzenes” (J Nat Prod, 2016)
The source made the active and inactive calls.

Legend:
Assay type in all cases: functional, organism-based
Paracentrotus lividus [1] = assay: In vivo antiproliferative activity in sea urchin embryos assessed as cleavage alteration at 2 uM measured after 2.5 to 5.5 hrs post fertilization
How it was run: (§1)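 Fertilized sea urchin eggs, cultured at room temperature in filtered seawater with paddle agitation (60 rpm), were exposed as a monolayer (up to 2000 embryos/mL) 8−20 min after fertilization to 2-fold serial dilutions. Compounds came from 10 mM DMSO stocks diluted 10-fold in 96% EtOH, with final DMSO ≤0.05% and EtOH ≤1%. Cleavage alteration was scored microscopically at 2.5−5.5 h post-fertilization. The threshold concentration is the lowest dose giving 100% alteration.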

Paracentrotus lividus [2] = assay: In vivo antiproliferative activity in sea urchin embryos assessed as cleavage alteration at 4 uM measured after 2.5 to 5.5 hrs post fertilization; how it was run: as §1
Paracentrotus lividus [3] = assay: In vivo antiproliferative activity in sea urchin embryos assessed as cleavage alteration up to 4 uM measured after 2.5 to 5.5 hrs post fertilization; how it was run: as §1
Paracentrotus lividus [4] = assay: In vivo antiproliferative activity in sea urchin embryos assessed as cleavage alteration at 1 uM measured after 2.5 to 5.5 hrs post fertilization; how it was run: as §1

Row | SMILES | Activity (Paracentrotus lividus [3]) | further results
1 | COc1cc(-c2cccc3cc4c(cc23)OCO4)cc(OC)c1OC | – | Activity (Paracentrotus lividus [1]): Active; Activity (Paracentrotus lividus [2]): Active
2 | COc1ccc(C2CC(O)Cc3c(OC)c4c(c(OC)c32)OCO4)cc1 (stereo not given) | inactive | –
3 | COc1ccc(-c2cccc3cc(OC)c4c(c23)OCO4)cc1 | inactive | –
4 | COc1ccc(C(=O)CC(O)Cc2cc(OC)c3c(c2)OCO3)cc1 (stereo not given) | inactive | –
5 | COc1ccc(-c2cccc3c(OC)c(OC)c4c(c23)OCO4)cc1 | – | Activity (Paracentrotus lividus [1]): Active; Activity (Paracentrotus lividus [2]): Active; Activity (Paracentrotus lividus [4]): Active
6 | COc1ccc(C(O)CC(O)Cc2cc(OC)c3c(c2OC)OCO3)cc1 (stereo not given) | – | Activity (Paracentrotus lividus [1]): Active
7 | COc1ccc(-c2cccc3cc4c(cc23)OCO4)cc1 | inactive | –
8 | COc1ccc(C(=O)CC(O)Cc2ccc3c(c2)OCO3)cc1 (stereo not given) | inactive | –
9 | COc1ccc(C(N)CC(O)Cc2cc(OC)c3c(c2OC)OCO3)cc1 (stereo not given) | inactive | –
10 | COc1ccc(-c2cccc3c(OC)c(OC)c(OC)c(OC)c23)cc1 | inactive | –
11 | COc1ccc(-c2cccc3c(OC)c4c(c(OC)c23)OCO4)cc1 | inactive | –
12 | COc1ccc(-c2cccc3cc4c(c(OC)c23)OCO4)cc1 | – | Activity (Paracentrotus lividus [2]): Active
